Assay outcomes from PubChem.
In the library only some 3% were active in any assay of this set; here they are far more common.
AI-2 QS modul: modulates the Vibrio harveyi AI-2 quorum sensing system | Vibrio harveyi JMH597 AI-2 luminescence/OD600 ratio, 9 h; stronger effect = lower value; strain lacks LuxN and CqsS sensors; 0 = neutral-control median | AID 2094 | activity change, % at 7.5 µM | actives 0.4% (n = 300,000); in the data active = activity change below about -75%, passing the limit was not always enough; inconclusive = no clear call, values can overlap the other calls;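 also: luminescence divided by OD600 gain over 9 h not by final OD600 alone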
V-ATPase pH: yeast V-ATPase proton transport regulation by pHLuorin; actives 0.37% (n = 350,000); response, % at 10 µM; S. cerevisiae, pHLuorin cytosolic pH fluorescence; AID 504577; in the data active = response mostly above about 7.3%, no sharp cut-off; inactive = mostly below about 5.4%; also: actives read high
CendR NRP1 mod: alters CendR peptide binding to human NRP-1 | O14786 | inhibition, % at 25 µM | actives 0.85% (n = 360,000) | AID 602438 | FAM-RPARPAR peptide binding to NRP-1, fluorescence polarization;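 active = inhibition or corrected inhibition above about 18%, plus a signal ratio from 0.5 to 1.5, limit read from the data, passing the limit was not always enough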
Target sequence (O14786 whole entry, looked up): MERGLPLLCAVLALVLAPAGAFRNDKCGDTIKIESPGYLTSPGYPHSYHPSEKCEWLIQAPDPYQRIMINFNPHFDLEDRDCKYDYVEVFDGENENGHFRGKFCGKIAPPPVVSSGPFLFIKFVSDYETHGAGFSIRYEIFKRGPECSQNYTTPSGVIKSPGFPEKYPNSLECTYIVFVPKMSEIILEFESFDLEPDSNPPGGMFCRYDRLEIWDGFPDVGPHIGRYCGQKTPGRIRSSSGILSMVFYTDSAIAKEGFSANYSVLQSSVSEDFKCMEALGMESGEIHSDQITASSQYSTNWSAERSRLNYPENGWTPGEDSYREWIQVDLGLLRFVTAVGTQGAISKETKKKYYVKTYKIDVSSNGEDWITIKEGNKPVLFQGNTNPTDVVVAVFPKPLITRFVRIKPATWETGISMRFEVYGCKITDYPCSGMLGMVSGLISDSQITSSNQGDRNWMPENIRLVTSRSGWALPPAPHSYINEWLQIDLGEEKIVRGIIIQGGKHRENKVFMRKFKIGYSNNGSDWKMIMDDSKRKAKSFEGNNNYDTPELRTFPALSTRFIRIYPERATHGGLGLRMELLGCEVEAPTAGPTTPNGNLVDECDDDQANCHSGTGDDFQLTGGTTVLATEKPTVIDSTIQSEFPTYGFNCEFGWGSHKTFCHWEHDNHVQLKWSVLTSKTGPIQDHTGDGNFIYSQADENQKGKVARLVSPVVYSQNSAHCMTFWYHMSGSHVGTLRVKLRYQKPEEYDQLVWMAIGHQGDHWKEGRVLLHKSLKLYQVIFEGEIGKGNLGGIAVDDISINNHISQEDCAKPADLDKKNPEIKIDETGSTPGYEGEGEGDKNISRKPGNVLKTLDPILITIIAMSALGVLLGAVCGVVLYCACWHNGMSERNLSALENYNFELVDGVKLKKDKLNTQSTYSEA
T cruzi inh: blocks replication of Trypanosoma cruzi; T. cruzi beta-gal in NIH3T3, luminescence, 90 h; inhibition, % (test concentration not listed); actives 1.4% (n = 300,000); AID 1885;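 active = mean inhibition across valid replicates above about 55%, limit read from the data; inconclusive = mean below that limit but half or more replicates reach it; inactive = mean below it, under half of replicates reach it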;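 also: signal also drops with host cell toxicity which is not excluded here; 0% = plate median of DMSO wells and 100% = zero luminescence signal; higher percent means less beta-gal luminescence so fewer parasites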
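Incubation – ≥90 h infection period, 3 h prior cell attachment · System – NIH/3T3 fibroblasts plus reporter T. cruzi · Doses – compound pinned at 50 nL/well, DMSO · Read-out basis – percent inhibition of parasite-derived β-gal signal · Signal – luminescent β-galactosidase signal after 60 min lysis · Also added – 5000 T. cruzi trypomastigotes/well · Medium – Low-serum DMEM with 2% FBS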
Yeast superoxide: lowers age-related superoxide in aged yeast cells; superoxide response (% of plate mean), % at 10 µM; S. cerevisiae aged cells, superoxide DHE fluorescence; stronger effect = lower value; AID 2690; actives 0.18% (n = 330,000);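 active = superoxide response under a set limit, about three screen SD below normal, cut at about 65% in these data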;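 also: yeast aged for seven days with compound at 30 °C before DHE staining; 100% = average MFI of all compound-treated wells on the plate with controls excluded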
HIF act: HIF pathway transcriptional activation. U2OS HRE-luciferase reporter, luminescence; normalized: DMSO 0%, desferrioxamine 100%. activation, % at 7.5 µM (by protocol). actives 0.32% (n = 300,000). AID 1910;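 active = mean activation of at least 10% of the iron chelator positive control signal, with at least half of replicates also reaching 10%; inconclusive = mean and replicate majority disagree about reaching 10%; inactive = mean and most replicates under 10%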
Active calls of the source: *; i = inactive; ? = inconclusive; · = no result shown.

SMILES	AI-2 QS modul	V-ATPase pH	CendR NRP1 mod	T cruzi inh	Yeast superoxide	HIF act
COc1ccc(S(=O)(=O)n2nc(-c3cc(OC)c(OC)c(OC)c3)cc2N)cc1OC	·	1	-7	·	104	·
CCOc1ccc(CCNC(=O)COC(=O)c2ccc(S(=O)(=O)N3CCCC3)cc2)cc1OCC	-1	2	6	-4	90	2
O=C(CSc1ccc2ccccc2c1)N1CCN(c2ccc(O)cc2)CC1	18	0	0	0	108	·
C[C@H](CO)N1C[C@H](C)[C@@H](CN(C)S(=O)(=O)c2ccccc2)Oc2ccc(NC(=O)Cc3ccccc3)cc2C1=O	·	-2	24*	·	95	·
CCOC(=O)C1=C(C)NC2=C(C(=O)CCC2)C1c1cccnc1 (stereo unspecified)	-5	2	4	5	108	0
CCOCCOC(=O)C(C)Sc1n[nH]c(=O)[nH]c1=O (stereo unspecified)	7	-3	11	1	92	0
CC1CN(C(=O)COC(=O)c2ccc(S(=O)(=O)N(C)C)cc2)CC(C)O1 (stereo unspecified)	1	0	9	-6	88	0
C=CCNC(=O)NC(=O)c1csc([N+](=O)[O-])c1	6	3	3	27	106	0
CCN(CC)S(=O)(=O)c1ccc(N/N=C(\C)c2ccc(OC)cc2O)nc1	-10	-5	-9	52	i	9.6*
COc1cccc(C2CC(c3ccccc3Cl)n3ncnc3N2)c1 (stereo unspecified)	27	-1	30*	2	94	0
CCC(C)NC(=O)c1ccc2c(c1)N(Cc1ccccc1)C(=O)CS2 (stereo unspecified)	-5	-3	4	-3	102	0
COc1cc(O)c(C(CCN2CCOCC2)c2ccc3c(c2)OCO3)c(OC)c1 (stereo unspecified)	26	-3	3	-7	92	1
COc1cccc(-c2ncc3ccccc3c2COC(=O)c2ccc(Br)cc2)c1	·	0	-4	·	103	·
CCCCCCCCC[n+]1cccc2c3ccccc3ccc21	1	-6	33*	59*	108	2
CCN(CC)S(=O)(=O)c1ccc(/C=C/C(=O)OCC(=O)NC(=O)C2COc3ccccc3O2)cc1 (stereo unspecified)	·	-1	10	·	103	·
COc1cccc(Nc2c([N+](=O)[O-])cncc2[N+](=O)[O-])c1	3	-1	6	19	110	-8
Cc1ccc(Cn2c(=N)n(CC(O)COc3ccccc3)c3ccccc32)cc1 (stereo unspecified)	6	0	24*	59*	106	0
COc1cccc(N/N=C/c2cccc(Br)c2O)c1	10	1	6	65*	89	1
CCc1noc(C)c1C(=O)N1CCCC(C(=O)c2cc(F)ccc2OC)C1 (stereo unspecified)	-7	0	-2	55*	117	0
CCOc1ccccc1N1CCN(c2ncnc3scc(-c4ccc(OC)cc4)c23)CC1	72	0	1	61*	81	0
O=C(c1ccc([N+](=O)[O-])o1)N1CCc2ccccc2C1	0	2	6	57*	79	0
CCOC(=O)c1c(NC(C)=O)sc2c(OCCN(CC)CC)c(Br)ccc12	6	5	-2	58*	95	-7
OC(CN1CCN(c2ccccc2)CC1)Cn1c2ccccc2c2ccccc21 (stereo unspecified)	11	2	25*	20	93	0
O=C1C=C(c2ccc3[nH]ccc3c2)CCC1	-6	-1	1	-6	105	4
Cc1cc(C)c(C(=O)N2CCCC(N3CCN(c4cccc(C(F)(F)F)c4)CC3)C2)o1 (stereo unspecified)	0	-2	6	?	89	135*
SMILES	AI-2 QS modul	V-ATPase pH	CendR NRP1 mod	T cruzi inh	Yeast superoxide	HIF act
Cc1ccc(S(=O)(=O)c2ncccc2[N+](=O)[O-])cc1	36	4	-2	65*	92	-24
CS(=O)(=O)c1cnc(-c2ccccc2)nc1Oc1ccc(Cl)cc1	17	1	23*	33	106	0
O=C(NNc1ccccc1)C(=O)NNS(=O)(=O)c1ccc(CCCl)cc1	35	0	-4	72*	82	0
CC(C)(C)c1ccc(CN2C3=NCCCN3c3ccccc32)cc1	40	-2	10	69*	106	0
C=CCSc1ncccc1C(=O)NCc1ccccc1	11	-2	-8	6	96	-1
COc1ccc(-c2nnc(SCC(=O)N3CCOCC3)o2)cc1OC	21	1	-5	-9	133	0
